Active and inactive are the calls of the source. The calls are words filed in the database; no cut-off is given here.

The subject of data set [1] is HEK293. In words: (§1) Displacement of [125I]-Tyr6, His5 from human LHRH1 receptor expressed in HEK 293 cells after 16 to 19 hrs by gamma counter. The data set is classed as cell-based. The procedure, abridged:
(§2)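 Competition binding on membranes from HEK 293 cells stably expressing human LHRH-I receptor, in HEPES buffer with CaCl2, MgCl2 and 0.5% BSA, pH 7.4. Radioligand was 120,000–240,000 cpm [125I-Tyr6,His5]LHRH with rising peptide concentrations, 16–19 h at 4 °C. Samples were filtered on PEI-soaked GF/C and gamma counted. Data were fitted to a one-site model by nonlinear regression; 3–4 experiments.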

Data set [2] can be described thus: as §1. The data set is classed as cell-based. The conditions noted are these: hek293. The procedure, abridged: as §2
Data set [3] in a line: Metabolic stability in mouse renal epithelial cell membranes assessed as compound remaining at 10 nM measured at 30 mins. It is filed as ADME, cell-based. The conditions noted are these: for remaining at 0.5 h, 0.01 µM: renal epithelial cell membranes, read-out: Stability. In short, it runs like this: (§3)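 Mouse kidney membranes (100,000 × g pellet) in 20 mM phosphate/100 mM NaCl, pH 7.4, at 4 mg/ml protein, incubated with 10 nM peptide at 37 °C with shaking. Sampling at 0, 30, 60 and 120 min was stopped with acetonitrile. LC-MS/MS (MRM) peak areas are expressed relative to t = 0 (100%).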

The nature of data set [4]: Cmax in overnight fasted C57BL/6N mouse at 1 mg/kg, ip. The data set is classed as ADME, organism-based. More on the design: dose 1 mg/kg, route intraperitoneal. The conditions noted are these: in vivo. The procedure, abridged: (§4)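 Male C57BL/6 mice, fasted 12 h overnight, given 1 mg kg-1 i.p. in saline. Blood was taken by cardiac puncture under isoflurane at 1, 2, 4 and 6 h post-dose (n = 5). Plasma was deproteinized and peptide was quantified by LC-MS/MS (MRM) against an internal standard using nine-point calibration curves. Parameters were derived from the plasma concentration–time data.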

In data set [5] the test system is Plasma. In words: Metabolic stability in overnight fasted C57BL/6N mouse plasma at 1 mg/kg, ip. More on the design: dose 1 mg/kg, route intraperitoneal. The conditions noted are these: in vivo. It is filed as ADME, organism-based. In short, it runs like this:
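Plasma peptide stability in vivo: fasted male C57BL/6 mice received 1 mg kg-1 i.p. in saline. Cardiac-puncture plasma was collected at 1, 2, 4 and 6 h (n = 5). Peptide was measured by LC-MS/MS after protein precipitation.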

Data set [6] can be described thus: Analytical recovery in overnight fasted C57BL/6N mouse plasma assessed as compound recovered at 5 ng/mL, ip.
For data set [7], the system named is Mus musculus. In words: Agonist activity at LHRH1 receptor in C57BL/6N mouse assessed as testosterone AUC (1 to 6 hrs) at 1 mg/kg, ip. It is filed as functional. The conditions noted are these: route intraperitoneal. The procedure, abridged:
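Male C57BL/6N mice were dosed 1 mg kg-1 i.p. with saline vehicle controls (n = 5). Cardiac-puncture plasma was taken at 1, 2, 4 and 6 h. Testosterone was quantified by LC-MS/MS with a dexamethasone internal standard, calibrated 0.05–100 ng mL-1. AUC was computed over 1–6 h; mean ± SD.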

Data set [8] is described as follows: Half life in overnight fasted C57BL/6N mouse at 1 mg/kg, ip. It is filed as ADME, organism-based. More on the design: dose 1 mg/kg, route intraperitoneal. To be noted: in vivo. The procedure, abridged:
as §4

Data set [9] has as its system Mus musculus. In words: Agonist activity at LHRH1 receptor in C57BL/6N mouse assessed as release of testosterone in plasma at 100 ug/kg, ip in presence of cetrorelix. It is filed as functional, organism-based. In short, it runs like this: (§5)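 Male C57BL/6N mice first received cetrorelix 1 mg kg-1 i.p. After 15 min, peptide was given i.p. at 1 or 100 µg kg-1 (n = 5). Plasma testosterone was quantified by LC-MS/MS with a dexamethasone internal standard.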

Data set [10] is described as follows: Drug excretion in overnight fasted C57BL/6N mouse assessed as elimination rate constant at 1 mg/kg, ip. It is filed as ADME, organism-based. More on the design: dose 1 mg/kg, route intraperitoneal. The conditions noted are these: in vivo, read-out: Drug excretion (converted). The procedure, abridged: as §4
Data set [11] relates to Mus musculus. The experiment in a line: Agonist activity at LHRH1 receptor in C57BL/6N mouse assessed as release of testosterone in plasma at 100 ug/kg, ip. It is filed as functional, organism-based. In short, it runs like this:
(§6)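 Male C57BL/6N mice were pretreated i.p. with saline. After 15 min, peptide was given i.p. at 1 or 100 µg kg-1 (n = 5). Plasma testosterone was measured by LC-MS/MS with a dexamethasone internal standard.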

The nature of data set [12]: Tmax in overnight fasted C57BL/6N mouse at 1 mg/kg, ip. To be noted: in vivo. The data set is classed as ADME, organism-based. More on the design: dose 1 mg/kg, route intraperitoneal. In short, it runs like this:
as §4

A short description of data set [13]: Metabolic stability in mouse renal epithelial cell membranes assessed as compound remaining at 10 nM measured at 120 mins. It is filed as ADME, cell-based. To be noted: read-out: Stability. In short, it runs like this: as §3
Data set [14] can be described thus: Metabolic stability in overnight fasted C57BL/6N mouse plasma assessed as compound remaining at 50 ng/mL, ip. It is filed as ADME, cell-free. To be noted: read-out: Stability. The procedure, abridged: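 Recovery of spiked peptide from mouse plasma at 5 and 50 ng/mL. Plasma was extracted by protein precipitation and analysed by LC-MS/MS with an internal standard.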

Data set [15] can be described thus: AUC in overnight fasted C57BL/6N mouse at 1 mg/kg, ip. The data set is classed as ADME, organism-based. More on the design: dose 1 mg/kg, route intraperitoneal. To be noted: plasma. In short, it runs like this:
as §4

In data set [16] the test system is Mus musculus. In words: Agonist activity at LHRH1 receptor in C57BL/6N mouse assessed as release of testosterone in plasma at 1 ug/kg, ip in presence of cetrorelix. The data set is classed as functional, organism-based. The procedure, abridged:
as §5

Data set [17] concerns Mus musculus. The experiment in a line: Agonist activity at LHRH1 receptor in C57BL/6N mouse assessed as release of testosterone in plasma at 1 ug/kg, ip. The data set is classed as functional, organism-based. The procedure, abridged:
as §6

As usually defined, the pIC50 is the IC50 on a negative log10 scale, so that one unit is a factor of ten. A higher pIC50 goes with a small IC50. Consider `COc1ccc(C[C@@H]2NC(=O)[C@H](CO)NC(=O)[C@H](Cc3c[nH]c4ccccc34)NC(=O)[C@H](Cc3cnc[nH]3)NC(=O)[C@@H]3CCCN3C(=O)CCCCCNC(=O)C[C@H](C)NC(=O)[C@@H]3CCCN3C(=O)[C@H](CCCNC(=N)N)NC(=O)[C@H](CC(C)C)NC(=O)[C@@H](CC(C)C)NC2=O)cc1`, for which the inhibition result in data set [1] was “Dose-dependent effect”. The pIC50 in [2] is 5.54. Moreover, the remaining at 0.5 h, 0.01 µM in data set [3] stood at 90%.
As to `CC(C)C[C@@H]1NC(=O)[C@@H](CC(C)C)NC(=O)[C@H](Cc2ccc(O)cc2)NC(=O)[C@H](CO)NC(=O)[C@H](Cc2c[nH]c3ccccc23)NC(=O)[C@H](Cc2cnc[nH]2)NC(=O)[C@@H]2CCCN2C(=O)CCCCCNC(=O)C[C@H](C)NC(=O)[C@@H]2CCCN2C(=O)[C@H](CCCNC(=N)N)NC1=O`, the inhibition result in data set [1] was “Dose-dependent effect”. The negative logarithm of the IC50 (pIC50) in data set [2] stood at 5.31. Also, the remaining at 0.5 h, 0.01 µM in data set [3] was 72%.
Broadly, the Cmax is the maximum level reached in the sampled fluid or tissue. A word on the half-life: it is how long it takes for the measured level to halve. In general, Tmax refers to the time at which the peak concentration occurs. One may read the AUC as the area under the concentration-time curve, a measure of exposure. A low value points to less exposure. For `CC(C)C[C@@H]1NC(=O)[C@@H](CC(C)C)NC(=O)[C@H](Cc2ccc(O)cc2)NC(=O)[C@H](CO)NC(=O)[C@H](Cc2c[nH]c3ccccc23)NC(=O)[C@H](Cc2cnc[nH]2)NC(=O)[C@@H]2CCCN2C(=O)C[C@H](C)NC(=O)[C@@H]2CCCN2C(=O)[C@H](CCCNC(=N)N)NC1=O`, the Cmax in [4] amounted to 834 ng/mL. Besides, in [1], the inhibition entry was “Dose-dependent effect”. The pIC50 in data set [2] came out at 6.17. Besides, the Stability entry in [5] is “Stable”. In addition, the recovered at 5 ng/mL in data set [6] is greater than 90%. In addition, in data set [7], the Activity is 61.1 ng·h/mL. In data set [8], this molecule showed a half-life of 30 min. In addition, the outcome in data set [9] was inactive. For the same molecule, the k el in data set [10] is 0.000278 s⁻¹. The result in data set [11] was Active. Besides, in data set [12], the Tmax was found to be 60 min. Moreover, the remaining at 0.5 h, 0.01 µM in data set [3] came to 100%. Moreover, in data set [13], the remaining at 2 h, 0.01 µM came to 100%. Further, the remaining at 50 ng/mL in data set [14] was greater than 90%. This molecule gave an AUC in data set [15] of 808 ng·h/mL.
In the case of `COc1ccc(C[C@@H]2NC(=O)[C@H](CO)NC(=O)[C@H](Cc3c[nH]c4ccccc34)NC(=O)[C@H](Cc3cnc[nH]3)NC(=O)[C@@H]3CCCN3C(=O)CC(C)NC(=O)[C@@H]3CCN3C(=O)[C@H](CCCNC(=N)N)NC(=O)[C@H](CC(C)C)NC(=O)[C@@H](CC(C)C)NC2=O)cc1` (some centres not stated), the inhibition entry in [1] is “Dose-dependent effect”. This molecule also had a pIC50 in [2] of 5.82. For the same molecule, in data set [3], the remaining at 0.5 h, 0.01 µM was 90%.
The corresponding values for `COc1ccc(C[C@@H]2NC(=O)[C@H](CO)NC(=O)[C@H](Cc3c[nH]c4ccccc34)NC(=O)[C@H](Cc3cnc[nH]3)NC(=O)[C@@H]3CCCN3C(=O)CNC(=O)[C@@H]3CCN3C(=O)[C@H](CCCNC(=N)N)NC(=O)[C@H](CC(C)C)NC(=O)[C@@H](Cc3c[nH]c4ccccc34)NC2=O)cc1` are “Dose-dependent effect”, 5.58 and 68%.
With `CC(C)C[C@H](NC(=O)CNC(=O)[C@H](Cc1ccc(O)cc1)NC(=O)[C@H](CO)NC(=O)[C@H](Cc1c[nH]c2ccccc12)NC(=O)[C@H](Cc1cnc[nH]1)NC(=O)[C@@H]1CCC(=O)N1)C(=O)N[C@@H](CCCNC(=N)N)C(=O)N1CCC[C@H]1C(=O)NCC(N)=O` [GONADORELIN], in [1], the inhibition result is “Dose-dependent effect”. Also, the Stability result in data set [3] (epithelial cell, 0.5 h, 0.01 µM) was “Unstable”.
For the molecule `CCNC(=O)[C@@H]1CCCN1C(=O)[C@H](CCCNC(=N)N)NC(=O)[C@H](CC(C)C)NC(=O)[C@@H](CC(C)C)NC(=O)[C@H](Cc1ccc(O)cc1)NC(=O)[C@H](CO)NC(=O)[C@H](Cc1c[nH]c2ccccc12)NC(=O)[C@H](Cc1c[nH]cn1)NC(=O)[C@@H]1CCC(=O)N1` [LEUPROLIDE], in data set [16], the outcome was inactive. Also, in [4], the Cmax came out at 190 ng/mL. Moreover, the inhibition entry in [1] is “Dose-dependent effect”. The same molecule displayed a pIC50 in [2] of 9.12. The Stability entry in [5] is “Stable”. Moreover, in data set [6], the recovered at 5 ng/mL is greater than 90%. Besides, the Activity in data set [7] is 244.1 ng·h/mL. Moreover, in data set [8], the half-life is 42 min. Further, in [10], the k el was 0.000278 s⁻¹. In [17], the outcome was Active. The remaining at 0.5 h, 0.01 µM in [3] is 3%. In addition, the remaining at 50 ng/mL in data set [14] is greater than 90%. The same molecule gave an AUC in [15] of 138 ng·h/mL.

These data come from ChEMBL document CHEMBL2150946, “Rationally designed cyclic analogues of luteinizing hormone-releasing hormone: enhanced enzymatic stability and biological properties” (Eur J Med Chem, 2012).
